Laboratory results reported in article PMC10278071 (ACS Chemical Biology, 2023).
Where two headings read alike, the source gives them in different places.

Key:
C4–2 cells [1] = test: C4–2 cell growth with harmine and bicalutamide; assay type: cell-based, human; settings: bicalutamide 10 μM, harmine 7 μM, alone or combined, after 6–8 days
DNMT3B-3L complex [2] = biological target: T1, DNMT3B-3L complex (Homo sapiens, UniProt Q9UBC3); test: Inhibition kinetics assay; assay type: biochemical; settings: for mode of inhibition versus SAM (Lineweaver–Burk): constant Vmax, increased Km upon inhibitor binding
DNMT3B-3L complex [3] = biological target: T1, DNMT3B-3L complex; test: Intrinsic tryptophan fluorescence spectroscopy titration; assay type: binding
How it was run: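 His-tagged DNMT3B (571–853) and DNMT3L (179–379), co-lysed from E. coli Rosetta2(DE3)pLysS and tag-cleaved, 1 μM complex. Titrated with test compound 0–80 μM at 25 °C. Excitation 280 nm, emission 300–450 nm, slit 5 nm. Buffer titrations subtracted as background. Intensity change fitted by nonlinear one-site specific binding. Three independent experiments.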

DNMT3B-3L = DNMT3B-3L (Homo sapiens, UniProt Q9UBC3); test: Isothermal titration calorimetry; assay type: binding
How it was run: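 Purified DNMT3B-3L complex at 0.02 mM in 20 mM Tris-HCl pH 8.0, 100 mM NaCl, 0.2 mM TCEP. Titrated with 7 μL injections of 0.52 mM test compound. Ligand-into-buffer heat subtracted. Independent binding model fitted to give n, Kd, ΔH and ΔS. Triplicate.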

C4–2 cells [4] = test: Western blot of caspase-3 and Bcl-2 after harmine treatment; assay type: cell-based, human; settings: 50 and 100 μM harmine, 24 h, serum-free
C4–2 cells [5] = test: Annexin V and PI staining flow cytometry apoptosis assay; assay type: cell-based, human; settings: 24 h
How it was run: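 C4–2 cells starved 24 h, then exposed 24 h in serum-free medium to test compound at 0, 50 or 100 μM. Cells washed twice in ice-cold PBS and resuspended at 2 × 10^6 cells/mL in binding buffer (10 mM HEPES pH 7.4, 150 mM NaCl, 2.5 mM CaCl2). Stained with APC-annexin V plus PI, then analysed by flow cytometry with compensation for spectral overlap.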

DU145 cells = test: Quantitative real-time PCR of hypermethylated genes; assay type: cell-based, human; settings: DU145, 10 μM, 16 h, normalized to 18S rRNA
How it was run: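 DU145 cells (RPMI 1640, 10% FBS) treated with test compound at 0 or 10 μM for 16 h. Total RNA extracted with TRIzol and DNase-treated; 5 μg reverse-transcribed. SYBR Green qPCR with two-step cycling. Expression normalized to 18S rRNA, reported as fold change versus untreated cells. Student's t-test between groups.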

murine DNMT3a = settings: read-out: IC50 murine DNMT3a; library screening; cited from earlier work
DYRK1A = settings: read-out: IC50 DYRK1A; cited from earlier work
[6] = biological target: acetylcholine esterase (AChE); settings: read-out: IC50 AChE; cited from earlier work
Cdk1/cyclin B = settings: read-out: IC50 Cdk1/cyclin B; cited from earlier work
Cdk2/cyclin A = settings: read-out: IC50 Cdk2/cyclin A; cited from earlier work
Cdk5/p25 = settings: read-out: IC50 Cdk5/p25; cited from earlier work
DNMT3B = settings: read-out: IC50 DNMT3B; cited from earlier work
DNMT3A [7] = settings: read-out: IC50 DNMT3A; cited from earlier work
DNMT1 = settings: cited from earlier work
human DNMT1 = settings: read-out: IC50 human DNMT1; cited from earlier work
DNMT3A [8] = settings: read-out: IC50 DNMT3A; cited from earlier work; remark: listed apart in the source

Compound: CC(O)(CS(=O)(=O)c1ccc(F)cc1)C(=O)Nc1ccc(C#N)c(C(F)(F)F)c1 (stereo not drawn) [bicalutamide]
- reduction of number of viable cells / cell proliferation (C4–2 cells [1]): 17%

Compound: COc1ccc2c(c1)[nH]c1c(C)nccc12 [harmine]
- mode of inhibition versus SAM (Lineweaver–Burk) (DNMT3B-3L complex [2]): competitive inhibitors
- Kd (DNMT3B-3L complex [3]): 3.48 ± 1.95 µM
- Kd (DNMT3B-3L): 3.35 ± 0.3 µM
- Bcl-2 protein levels (C4–2 cells [4]): decreased Bcl-2 protein levels
- levels of cleaved caspase-3 (C4–2 cells [4]): increased the levels of cleaved caspase-3
- cell apoptosis (Annexin V and PI staining) (C4–2 cells [5]; 0, 50, 100 μM harmine): induced cell apoptosis
- mRNA levels of DNMT3A and DNMT3B genes (DU145 cells): did not result in significant changes
- reduction of number of viable cells / cell proliferation (C4–2 cells [1]): 40%
- IC50 (murine DNMT3a): 2.3 µM
- IC50 [6]: 9.05 µM
- IC50 (Cdk1/cyclin B): 17 µM
- IC50 (Cdk2/cyclin A): 33 µM
- IC50 (Cdk5/p25): 20 µM

Compound: Oc1ccc(/C=C/c2cc(O)cc(O)c2)cc1 [resveratrol]
- Ki (DNMT3B-3L complex [2]): 23.6 ± 4.17 µM
- mode of inhibition versus SAM (Lineweaver–Burk) (DNMT3B-3L complex [2]): competitive inhibitors
- IC50 (DNMT3B): 65 µM
- IC50 (DNMT3A [7]): 105 µM
- inhibitory activity on DNMT1 (DNMT1): no inhibitory activity

Compound: Nc1ncnc2c1ncn2[C@@H]1O[C@H](C[C@@H](N)CC[C@H](N)C(=O)O)[C@@H](O)[C@H]1O [sinefungin]
- IC50 (DNMT3A [8]): 1.8 µM
